This test deals with Protein farnesyltransferase (Homo sapiens, UniProt P49354+P49356). Description: Inhibitory activity against recombinant mammalian protein Farnesyltransferase expressed in baculovirus. The procedure, abridged:
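Recombinant mammalian FTase, baculovirus-expressed and purified, assayed continuously by fluorescence with dansyl-GCVLS-OH as peptide cosubstrate and the FPP analogue as isoprenoid. IC50 is taken from the decrease in activity with rising analogue concentration. Analogue concentrations were verified by phosphate analysis.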
On to `CC(C)=CCC/C(C)=C/CC/C(=C/COP(=O)(O)OP(=O)(O)O)c1ccc(F)cc1`, for which the 50% inhibitory concentration (IC50) is 10100 nM.
As for `CC(C)=CCC/C(C)=C/CC/C(=C/COP(=O)(O)OP(=O)(O)O)CC(C)C`, the 50% inhibitory concentration (IC50) came to 290 nM.
In the case of `C=C(C)/C(=C\COP(=O)(O)OP(=O)(O)O)CC/C=C(\C)CCC=C(C)C` it was 18 nM; in that of `CC(C)=CCC/C(C)=C/CC/C(=C/COP(=O)(O)OP(=O)(O)O)CC(C)(C)C`, 6600 nM.
Regarding `CCC(C)/C(=C\COP(=O)(O)OP(=O)(O)O)CC/C=C(\C)CCC=C(C)C` (stereo not drawn), the 50% inhibitory concentration (IC50) came out at 102 nM.
In the case of `C=CC/C(=C\COP(=O)(O)OP(=O)(O)O)CC/C=C(\C)CCC=C(C)C` it was 119 nM.
In the case of `CCC/C(=C\COP(=O)(O)OP(=O)(O)O)CC/C=C(\C)CCC=C(C)C` it was 453 nM.
Next, `CC(C)=CCC/C(C)=C/CC/C(=C/COP(=O)(O)OP(=O)(O)O)C(C)C`: 35 nM.

These data come from ChEMBL document CHEMBL1133135, “Grignard-mediated synthesis and preliminary biological evaluation of novel 3-substituted farnesyl diphosphate analogues” (Bioorg Med Chem Lett, 2000).
